This note sets out measurements from ChEMBL document CHEMBL1641437, “New furin inhibitors based on weakly basic amidinohydrazones” (Bioorg Med Chem Lett, 2011).

Bounds are passed on as bounds.

For one assay, the target named is Furin (Homo sapiens, UniProt P09958). In words: Inhibition of human recombinant furin by fluorescence plate reader analysis. The gist of the method:
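Recombinant human furin, 0.95 nM, with fluorogenic pyroGlu-Arg-Thr-Lys-Arg-AMC at 5, 20 and 50 substrate concentrations, in 100 mM HEPES pH 7.0 with 0.2% Triton X-100, 2 mM CaCl2, 0.02% sodium azide, 1 mg/mL BSA; room temperature. AMC release read by fluorescence (ex 380, em 460 nm); Ki obtained by Dixon plot.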

The target in a further assay is Prothrombin (Homo sapiens, UniProt P00734). In words: Inhibition of thrombin.
In the next assay the target is Coagulation factor X (Homo sapiens, UniProt P00742). In words: Inhibition of factor 10a.
Sequence of Coagulation factor X (P00742 41-179 limits assumed): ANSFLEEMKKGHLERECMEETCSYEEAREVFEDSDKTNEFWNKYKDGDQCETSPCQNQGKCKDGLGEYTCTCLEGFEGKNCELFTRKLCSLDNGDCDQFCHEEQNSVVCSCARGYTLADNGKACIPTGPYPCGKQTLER
Sequence of Coagulation factor X (P00742 235-488 limits assumed): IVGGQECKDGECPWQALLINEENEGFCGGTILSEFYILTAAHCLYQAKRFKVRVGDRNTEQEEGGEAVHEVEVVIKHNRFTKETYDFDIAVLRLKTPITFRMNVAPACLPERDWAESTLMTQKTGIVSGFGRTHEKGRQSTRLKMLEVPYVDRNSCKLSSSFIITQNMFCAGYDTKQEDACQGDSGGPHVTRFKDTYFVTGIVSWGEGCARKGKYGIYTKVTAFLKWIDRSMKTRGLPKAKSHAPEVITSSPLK
The nature of assay [1]: Inhibition of trypsin.
Another assay concerns the target Plasminogen (Homo sapiens, UniProt P00747). In words: Inhibition of plasmin.
Assay [2] has as its target T1, Subtilisin Carlsberg (Bacillus licheniformis) (UniProt P00780).
T1 sequence (whole entry): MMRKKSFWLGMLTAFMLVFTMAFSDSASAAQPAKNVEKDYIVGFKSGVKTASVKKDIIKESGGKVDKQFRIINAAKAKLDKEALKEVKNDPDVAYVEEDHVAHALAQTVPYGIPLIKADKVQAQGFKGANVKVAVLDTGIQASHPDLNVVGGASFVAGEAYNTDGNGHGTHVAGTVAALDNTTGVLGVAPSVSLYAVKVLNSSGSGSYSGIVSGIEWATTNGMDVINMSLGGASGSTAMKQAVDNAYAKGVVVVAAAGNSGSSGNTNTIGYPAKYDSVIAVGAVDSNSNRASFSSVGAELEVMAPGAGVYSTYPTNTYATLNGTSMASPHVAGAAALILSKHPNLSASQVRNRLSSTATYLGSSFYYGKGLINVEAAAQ
In words: Inhibition of Bacillus licheniformis subtilisin at 100 uM relative to control.

Sequence of Plasminogen (P00747 97-580 limits assumed): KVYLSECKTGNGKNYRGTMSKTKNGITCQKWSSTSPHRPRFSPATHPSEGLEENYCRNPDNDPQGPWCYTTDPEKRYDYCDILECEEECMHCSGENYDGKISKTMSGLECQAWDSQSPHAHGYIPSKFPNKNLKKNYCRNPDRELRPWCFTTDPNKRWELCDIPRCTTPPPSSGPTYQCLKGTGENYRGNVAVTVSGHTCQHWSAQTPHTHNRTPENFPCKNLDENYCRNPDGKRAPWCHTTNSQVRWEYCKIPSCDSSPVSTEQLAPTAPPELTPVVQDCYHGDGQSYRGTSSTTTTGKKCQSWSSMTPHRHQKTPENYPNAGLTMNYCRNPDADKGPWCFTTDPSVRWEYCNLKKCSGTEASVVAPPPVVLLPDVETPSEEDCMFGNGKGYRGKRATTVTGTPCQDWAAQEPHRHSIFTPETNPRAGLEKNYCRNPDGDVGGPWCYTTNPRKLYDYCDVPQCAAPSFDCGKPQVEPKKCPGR
Sequence of Plasminogen (P00747 581-810 limits assumed): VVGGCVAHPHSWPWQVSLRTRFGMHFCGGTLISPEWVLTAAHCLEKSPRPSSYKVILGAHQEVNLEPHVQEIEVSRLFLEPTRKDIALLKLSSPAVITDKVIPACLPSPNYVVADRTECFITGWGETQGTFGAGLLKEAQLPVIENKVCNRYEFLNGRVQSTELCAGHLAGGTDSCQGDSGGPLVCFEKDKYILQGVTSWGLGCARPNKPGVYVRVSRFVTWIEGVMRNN
Sequence of Furin (P09958 whole entry): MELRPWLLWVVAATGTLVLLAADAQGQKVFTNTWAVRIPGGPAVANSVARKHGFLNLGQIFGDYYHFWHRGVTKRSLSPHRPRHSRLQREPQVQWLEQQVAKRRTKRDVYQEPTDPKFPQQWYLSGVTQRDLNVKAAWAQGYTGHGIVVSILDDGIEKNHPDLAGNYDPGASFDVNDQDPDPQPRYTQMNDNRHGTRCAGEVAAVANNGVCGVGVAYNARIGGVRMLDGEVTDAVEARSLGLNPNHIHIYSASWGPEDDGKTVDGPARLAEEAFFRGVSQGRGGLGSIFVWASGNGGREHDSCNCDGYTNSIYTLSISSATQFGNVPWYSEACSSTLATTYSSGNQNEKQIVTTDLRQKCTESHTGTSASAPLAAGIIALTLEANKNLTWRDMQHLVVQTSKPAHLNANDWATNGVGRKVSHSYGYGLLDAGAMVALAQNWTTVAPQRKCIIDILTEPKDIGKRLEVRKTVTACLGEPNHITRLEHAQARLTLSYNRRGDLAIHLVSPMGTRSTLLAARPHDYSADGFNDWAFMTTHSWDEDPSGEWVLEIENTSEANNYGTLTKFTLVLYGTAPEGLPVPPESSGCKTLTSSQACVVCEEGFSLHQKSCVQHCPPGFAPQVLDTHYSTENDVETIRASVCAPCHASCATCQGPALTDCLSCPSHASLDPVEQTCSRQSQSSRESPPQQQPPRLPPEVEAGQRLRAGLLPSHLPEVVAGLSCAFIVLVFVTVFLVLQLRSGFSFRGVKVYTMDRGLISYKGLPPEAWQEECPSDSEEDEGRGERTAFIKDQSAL

By Ki is commonly meant a dissociation constant, usually derived from enzyme kinetics or from competition with a known ligand. On to `C/C(=N\NC(=N)N)c1cc(NC(=O)CCCCCNC(=N)N)cc(/C(C)=N/NC(=N)N)c1`, for which the Ki at Furin amounted to 1.42 µM; at Prothrombin, 1000 µM; on Coagulation factor X it was 1000 µM; in assay [1] it was 110 µM; on Plasminogen, 1000 µM.

In the case of `C/C(=N\NC(=N)N)c1ccccc1`, at Furin, the Ki was 273 µM.

For orientation: inhibition means the drop in the measured response relative to a control, in per cent. High values mean a response far below the control, low ones a response near the control. Take `N=C(N)N/N=C/c1ccc(/C=N/NC(=N)N)cc1`: the Ki on Furin is 1.47 µM; on Prothrombin, 68 µM. Further, the inhibition in assay [2] was found to be 0%.

On to `N=C(N)NNC(=O)c1cccc(C(=O)NNC(=N)N)c1`, for which the Ki at Furin came to 27.9 µM.

As to `NC(N)=NNC(=O)c1ccc(C(=O)NN=C(N)N)cc1`, the results for the Ki at Furin and on Prothrombin were 173 µM and 1000 µM, respectively.

In the case of `C/C(=N/NC(=N)N)c1cc(NC(=O)COc2ccc(/C(C)=N/NC(=N)N)cc2)cc(/C(C)=N/NC(=N)N)c1`, the Ki at Furin is 1.94 µM.

Take `C/C(=N\NC(=N)N)c1cc(NC(=O)[C@H](N)CCCNC(=N)N)cc(/C(C)=N/NC(=N)N)c1`: the Ki stood at 1.13 µM at Furin; 1000 µM on Prothrombin; 1000 µM on Coagulation factor X; 68 µM in assay [1]; 1000 µM at Plasminogen.

Regarding `C/C(=N/NC(=N)N)c1cc(NC(=O)COc2ccccc2)cc(/C(C)=N/NC(=N)N)c1`, the Ki on Furin is 5.61 µM.

Turning to `C/C(=N/NC(=N)N)c1cc(OCC(=O)Nc2cc(/C(C)=N\NC(=N)N)cc(/C(C)=N/NC(=N)N)c2)cc(/C(C)=N\NC(=N)N)c1`, the Ki on Furin stood at 0.58 µM; on Prothrombin, 0.86 µM.

For the molecule `C/C(=N\NC(=N)N)c1cc(NC(=O)CCCNC(=N)N)cc(/C(C)=N/NC(=N)N)c1`, the Ki on Furin was 0.46 µM; on Prothrombin, 800 µM; at Coagulation factor X, 16 µM; in assay [1], 2.8 µM; on Plasminogen it was 1000 µM. This molecule showed an inhibition in assay [2] of 7.9%.

On to `N=C(N)N/N=C/c1cccc(/C=N/NC(=N)N)c1`, for which the inhibitory constant (Ki) at Furin was found to be 11.5 µM. In assay [2], this molecule registered an inhibition of 4.4%.

As for `C/C(=N/NC(=N)N)c1cccc(OCC(=O)Nc2cc(/C(C)=N\NC(=N)N)cc(/C(C)=N/NC(=N)N)c2)c1`, on Furin, the Ki was determined as 1.46 µM.

In the case of `N=C(N)N/N=C1\C/C(=N\NC(=N)N)c2ccccc21`, the Ki at Furin is 17.3 µM.

`C/C(=N\NC(=N)N)c1cc(NC(=O)CCCN)cc(/C(C)=N/NC(=N)N)c1`: the Ki at Furin came to 1.2 µM; at Prothrombin, 1000 µM; on Coagulation factor X, 1000 µM; in assay [1], 12 µM; at Plasminogen, 110 µM.

As to `C/C(=N/NC(=N)N)c1cc(OCC(=O)Nc2ccccc2)cc(/C(C)=N\NC(=N)N)c1`, on Furin, the Ki worked out at 1.35 µM.

As to `N=C(N)N/N=C/c1ccccc1`, the Ki on Furin is over 500 µM.

Consider `C/C(=N\NC(=N)N)c1cc(N)cc(/C(C)=N/NC(=N)N)c1`, for which the Ki at Furin is 1.82 µM.

As to `C/C(=N\NC(=N)N)c1cc(NC(=O)CCCCNC(=N)N)cc(/C(C)=N/NC(=N)N)c1`, the Ki on Furin was found to be 1.04 µM; at Prothrombin, 1000 µM; at Coagulation factor X it was 1000 µM; in assay [1], 23 µM; on Plasminogen it was 1000 µM.

On to `C/C(=N\NC(=N)N)c1cc(NS(=O)(=O)c2ccccc2)cc(/C(C)=N/NC(=N)N)c1`, for which the Ki worked out at 1.55 µM on Furin; 32 µM on Prothrombin; 80 µM on Coagulation factor X; 59 µM in assay [1]; 400 µM on Plasminogen.

With `C/C(=N\NC(=N)N)c1cccc(/C(C)=N/NC(=N)N)c1`, at Furin, the Ki amounted to 4.78 µM. In assay [2], this molecule had an inhibition of 0%.

In the case of `C/C(=N\NC(=N)N)c1ccc(Oc2ccc(/C(C)=N/NC(=N)N)cc2)cc1`, at Furin, the Ki amounted to 44 µM.

Regarding `C/C(=N\NC(=N)N)c1ccc(/C(C)=N/NC(=N)N)cc1`, the Ki worked out at 1.84 µM at Furin and 786 µM on Prothrombin. Also, the inhibition in assay [2] worked out at 7.9%.

`C/C(=N/NC(=N)N)c1cc(NC(=O)CC(=O)Nc2cc(/C(C)=N/NC(=N)N)cc(/C(C)=N/NC(=N)N)c2)cc(/C(C)=N/NC(=N)N)c1`: the Ki on Furin turned out to be 1.13 µM. In addition, in assay [2], the inhibition was 7.7%.

`N=C(N)NNC(=O)c1ccccc1`: at Furin, the Ki was determined as 376 µM.
